From ChEMBL document CHEMBL1141811, “Remangilones A-C, new cytotoxic triterpenes from Physena madagascariensis” (J Nat Prod, 1999)
pIC50: −log10 of the molar value. Activity calls are given as the source filed them. The calls are words filed in the database; no cut-off is given here.

What was measured:
[1] = test system: MDA-MB-435; assay: Induction of apoptosis in human MDA-MB-435 cells assessed as change in nuclear morphology at 50 nM by fluorescence microscopy; format: functional, cell-based
How it was run: (§1)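 MDA-MB-435 cells plated in DFCI-1 medium at (3-5) × 10^4 cells/35-mm dish and attached 24 h (37 °C, 6.5% CO2). Treated 48 h, then attached cells were examined by fluorescence microscopy for nuclear shrinkage and chromatin condensation or fragmentation. 50 nM paclitaxel served as positive control.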

[2] = test system: MDA-MB-435; assay: Cytotoxicity against human MDA-MB-435 cells by SRB assay; format: functional, cell-based
How it was run: (§2)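 Cells washed in PBS, resuspended in DFCI-1 medium and seeded in triplicate at 4000/0.2 mL/well. After 24 h attachment (37 °C, 6.5% CO2), cells got 0.1–40.0 μM compound (DMSO below 0.2% final; DMSO controls) for 48 h. Cells were then PBS-washed and SRB-stained, and dye was redissolved in 10 mM Tris·HCl and read at 550 nm. IC50 taken as 50% reduction of relative cell number.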

[3] = Cytotoxicity against human 70N cells by SRB assay; format: cell-based; how it was run: as §2
[4] = test system: MDA-MB-435; assay: Induction of apoptosis in human MDA-MB-435 cells assessed as change in nuclear morphology at 2.3 uM by fluorescence microscopy; format: functional, cell-based; how it was run: as §1
[5] = test system: MDA-MB-231; assay: Cytotoxicity against human MDA-MB-231 cells by SRB assay; format: functional, cell-based; how it was run: as §2
[6] = test system: MDA-MB-435; assay: Cytotoxicity against human MDA-MB-435 cells assessed as change from polarized to spherical cellular morphology by SRB assay; format: functional, cell-based
[7] = test system: MDA-MB-435; assay: Cytotoxicity against human MDA-MB-435 cells at 2.3 uM treated for 24 hrs and subsequently cultured in drug-free medium for 96 hrs by SRB assay; format: functional, cell-based
How it was run: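 MDA-MB-435 cells in DFCI-1 medium, seeded in triplicate at 4000/well and attached 24 h at 37 °C. Exposed to 2.3 μM compound for 24 h at 37 °C, then cultured in drug-free DFCI-1 medium for 96 h. Viability read by SRB staining with absorbance at 550 nm.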

[8] = test system: MDA-MB-231; assay: Cytotoxicity against human MDA-MB-231 cells assessed as change from polarized to spherical cellular morphology by SRB assay; format: functional, cell-based

Compound	Activity [1]	pIC50 [2]	pIC50 [3]	Activity [4]	pIC50 [5]	Activity [6]	Activity [7]	Activity [8]
CC(=O)O[C@H]1C(=O)[C@@]2(C)[C@H]([C@H](OC(=O)c3ccccc3)[C@]3(O)C[C@H](OC(=O)[C@H](O)[C@@H](NC(=O)c4ccccc4)c4ccccc4)C(C)=C1C3(C)C)[C@]1(OC(C)=O)CO[C@@H]1C[C@@H]2O	Active							
CC1=C2CC[C@]3(C)[C@H](CC=C4[C@@H]5CC(C)(C)CC[C@@H]5C(=O)[C@H](O)[C@]43C)[C@@]2(C)C=C(O)C1=O [REMANGILONE A]		5.07	4.39	Active	5.18	Active	Active	Active
